# Experimental data taken from the EternaBench riboswitch data.
# Test system: MS2 coat protein
# Assay: apparent Kd, MS2 coat protein; higher = weaker binding; RNA-MaP array; FMN 200 µM where present
# Summary of the method: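 On Illumina sequencing-chip clusters, designs were transcribed by stalled E. coli RNA polymerase and titrated with SNAP-549-labelled MS2 coat protein (0.7 or 1.5 nM, doubling to 3 µM), without and then with constant ligand, in 100 mM Tris-HCl pH 7.5, 80 mM KCl, 4 mM MgCl2, BSA, DTT, yeast tRNA and Tween-20. Apparent Kd is the median of filtered per-cluster curve fits to green signal normalised to red-channel RNA signal and control-cluster median Fmax.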
# [1] = designed as: OFF switch for flavin mononucleotide, no ligand
# [2] = ligand present: flavin mononucleotide, designed as: OFF switch for flavin mononucleotide
# [3] = designed as: ON switch for flavin mononucleotide, no ligand
# [4] = ligand present: flavin mononucleotide, designed as: ON switch for flavin mononucleotide
Sequence,apparent Kd [1] [nM],apparent Kd [2] [nM],apparent Kd [3] [nM],apparent Kd [4] [nM]
GCCUUAUCCGUCAGGAUAUACAUUUUUUUGUUGUUGUAGAAGGGACAUGAGGAUCACCCAUGUACAUUACAUUG,21.5,25.1,,
GCCUUAUCGGUCAGGAUAUACAUUUGUUAGUUGUUGUAGAAGGGACAUGAGGAUCACCCAUGUACAUUACAUUG,22.4,40.3,,
GCCUUAUCUGUCAGGAUAUACAAUAAUUUUUUUUUGUAGAAGGGACAUGAGGAUCACCCAUGUACAUUACAUUG,40,201,,
GCGAAUCAGUGAGGAUAUACAUAAUUUAUACCUGUAGAAGGCACAAACCUCAAGACAUGAGGAUCACCCAUGUGACAUAUCGCU,43.3,66.8,,
GCGAAUUAGUGAGGAUAUACAUAAUUUAUAACUGUAGAAGGCACAAUCCUCAAGACAUGAGGAUCACCCAUGUGGUAUUACGCU,151,911,,
GCGACGGCGAAAGGAUAUCAAAAUCAACAGUGUUGAGAAGGUUCUCCGAGGGUCGCACAUGAGGAUCACCCAUGUCGCGAAUCU,,,13.1,10.3
GCGAUUUUGUAAGGAUAUACACGAGUUUUAAGUGUAGAAGGUGCUUACAUGAGGAUCACCCAUGUAUAAAUGUAUAAUAGUCGC,,,9.14,8.18
GCGCAAACGCCAAAAGGCGAAACAACAUGAGGAUCACCCAUGUAGGAUAUCGAUUGCUUUGCAGUCGAGAAGGACAUAAUGCGC,17.1,16.1,,
GCGCACUAAGUGAGGAUAUCGUUUAUUUAUAGGAUCGAGAAGGCACAUGAGGAUCACCCAUGUUAAACGUGCGC,18.5,13.9,,
GCGCAUUUAAGAUUUAUAUAAUUGUCAGAAGGUGAAAAGACGACAUGAGGAUCACCCAUGUAAUUCAAGGAUAUGAUUUAGCGC,,,34.3,13.3
GCGCCUCAGAACAUGAGGAUCACCCAUGUGCUGCGGGCGCCGUAGGAUAUGAUGGUACGCUACCAUCAGAAGGAUGAUGGUACC,,,,5.02
GCGCGCGCAGGAUAUACAAUGCGCGCGCGAAAGUGUGUGUUACAUGAGGAUCACCCAUGUAGAAGGGUGUGUGU,539,492,,
GCGCUUAUACAGAAGGCCAGAGACAUGAGGAUCACCCAUGUUAGAUGGUGGAGGAUAUGUGUUUUAUUACAGAUAGUUGAGCGC,,,6.38,6.13
GCGCUUAUACAGAAGGCCAGAGACAUGAGGAUCACCCAUGUUAGAUUGUGGAGGAUAUGUGUUUUAUUACAGAUAGUUGAGCGC,,,20.5,6.53
GCGGAGAUACAGAAGGGAUAGGCCCUGGGCUAGUCAGGAUAUGUACGACGCAUCGUACAUGAGGAUCACCCAUGUAGCCGCUUG,,,278,189
GCGGUAAAGAUCCAUUUUUACAACAUGAGGAUCACCCAUGUGCAGGAUAUCGAAUGUUUUAUAUUCGAGAAGGGCAAUUACCGC,20.7,57.5,,
GCGUAACAUGAGGAUCACCCAUGUACUCGAGAAUUCGAGUGUAGAAGGGUGACCGGUCGUUUGGCACAGGAUAUACACGCUGUG,,,31.5,12
GCGUAACAUGAGGAUCACCCAUGUGCCCGAGAAUUCGGGCCGAGAAGGGUGACCGGUCGUUUGGCACAGGAUAUCGACGUUGUG,,,31.5,12.7
GCGUAAGUCACAGGAUAUCCAACAUGAGGAUCACCCAUGUAAAAGUGCCGCACUAGAAUGCGACUGGAGAAGGGUGAUUCGUCG,,,50.3,27.5
GCGUAAUUGAUCCUAUUUACCAACAUGAGGAUCACCCAUGUGCAGGAUAUGCUAAAGAUAGAUAAGCAGAAGGGCAUUUACCGC,47,211,,
GCGUGACAUGAGGAUCACCCAUGUGAGGAUAUCUGGAUACUCUUUAUUUUAGAUAUCCAGAGAAGGCACAUGCU,217,151,,
GCGUGGUUCUAGAAGGUGCUAGCGAUAAGCUAGCAAGGAUAUAGACAUGAGGAUCACCCAUGUCUAUGUGAAAUAGACACACGC,4.75,4.62,,
GCGUUAAAGAUCCAUUUUUACAACAUGAGGAUCACCCAUGUGCAGGAUAUCGAAUGUUUUAUAUUCGAGAAGGGCAAUUUCCGC,70.3,99.3,,
GCGUUGAACGAGAAGGCCAAUACAUGAGGAUCACCCAUGUUAAGUUGUUUUGGAGGAUAUCGAACACAUUCAAUAUUGCAACGC,6.06,5.65,,
GCGUUGUACGAGAAGGCCAAUACAUGAGGAUCACCCAUGUUAAGUUGUUUUGGAGGAUAUCGAUCACCUACAAUAAUGCAACGC,6.83,5.9,,
GCUAAGAAAGGAUAUACACCGGUGAGCCGCUGAUUUCAGCAACAUGAGGAUCACCCAUGUAGAAGGUUUAUGGG,367,110,,
GCUAAUUAGUGAGGAUAUACAUAAUUUAUUACUGUAGAAGGCACAAACCUCAAGACAUGAGGAUCACCCAUGUGGUAUUUAAGC,151,394,,
GCUAGGAAUGUCAGGAUAUGCUGUACCUUGGUACAGCAGAAGGGACAUGAGGAUCACCCAUGUGCUAACCUAGC,29.6,130,,

Sequence,apparent Kd [1] [nM],apparent Kd [2] [nM],apparent Kd [3] [nM],apparent Kd [4] [nM]
GCUAGUAUUGCAGGAUAUUGAGAAUAAUUAUUACAAGAAGGGCAUAACAUGAGGAUCACCCAUGUAUUCCUUAAUGAUACUAGC,6.31,7.13,,
GCUAUCGGGUGAGGAUAUAUGAUUGUGAUUAAAAUAGAAGGCAUCUCAGAAGACAUGAGGAUCACCCAUGUAGUUAAGAUGGCC,,,14.6,11.4
GCUAUCGGGUGAGGAUAUAUGAUUGUGAUUAAAAUAGAAGGCAUCUCAGAAGACAUGAGGAUCACCCAUGUAGUUAAGAUGGCU,,,15.3,12.8
GCUCACCGUCAGAAGGUACUUAAAAGUUGUGAGUAAGGAUAUGACAUGAGGAUCACCCAUGUAAACGUGGACUUUCACAUACAU,13.5,59.1,,
GCUCCCGGUGUCAGGAUAUAGAGUUGGAAACGCCACUAGAAGGGACAUGAGGAUCACCCAUGUCAAGUUCGCUC,14.8,14.9,,
GCUCGAUGUGCUGAAAACAUGAGGAUCACCCAUGUAGAUGAUCAGGAUAUUUACGUGCUUUAUGUAGAGAAGGGAUCAUCGAGC,,,64,27.7
GCUGACGAUGUAGGAUAUCUCGACGAUAAGUCGAGAGAAGGACAUGAGGAUCACCCAUGUACUCCAACGUCAGCGAGGAAACUC,18.2,18.5,,
GCUGACGAUGUAGGAUAUCUCGACGAUAAGUCGAGAGAAGGACAUGAGGAUCACCCAUGUAUCUCAACGUCAGCGAGGAAACUC,16.4,20.4,,
GCUGACGAUGUAGGAUAUCUCGACGAUAAGUCGAGAGAAGGACAUGAGGAUCACCCAUGUCUCCAAACGUCAGCGAGGAAACUC,16.1,16.4,,
GCUGCAUAGGCAGGAUAUACAAUAAUUCGAAUAAAAUAUAACGAAUUAACAUGAGGAUCACCCAUGUAGAAGGGCCUGUGCAGU,6.32,10.4,,
GCUGCGCGAGGAUAUGCGGUUCGCGCUGUGGCCCGUGGCGCACAUGAGGAUCACCCAUGUAGAAGGCGUGCGGG,12.2,13.1,,
GCUGGGUCAGGAUAUACAGGGUCGAAAGAUCUGUGAUACCUACAUGAGGAUCACCCAUGUAGAAGGGACUGGGC,15.7,38.1,,
GCUGUAAGAGGAUAUACAUGGUAUUGACUGGCACCGGUUAGACAUGAGGAUCACCCAUGUAGAAGGCUUGUAUG,86.3,248,,
GCUGUAUAUGAGAAGGCGAUCAUGAAACAUGAUCGAGGAUAUCAUGUAAACAUGAGGAUCACCCAUGUAUGGGUAUUAAGCAGC,,,280,46.6
GCUGUCGCAUGAGGAUAUGGUCUGCUUUGCAGACCAGAAGGCAUGUCAAUAGACAUGAGGAUCACCCAUGUAGUUAAGACAGCA,,,766,46.6
GCUUGAGCAGGAUAUACAUGAGGAUCACCCAUGUUGAGCUUGAGGAUCUUCGAGUUCGGUAGAAGGGUUCGAGU,22.1,59.5,,
GCUUGUGAAGGAUAUACUGGCGGCAUGCGCUCGGCACGCGCACAUGAGGAUCACCCAUGUAGAAGGUCAAACGU,22.4,22.8,,
GCUUUAUUGGUCAGGAUAUACAUUUGUUACUCUUUGUAGAAGGGACAUGAGGAUCACCCAUGUACAUUACAUUC,23.2,24.3,,
GGAAAACAUGAGGAUCACCCAUGUGAGGAUAUCGAUGUCCAGAGAGAGGUGCGGGACUCGAGAAGGCACUUGGA,44.5,87.5,,
GGAAAACAUGAGGAUCACCCAUGUGAGGAUAUCGAUGUCCAGGGCCUGCUGCGGGACUCGAGAAGGCAGUGGGA,41.2,21.7,,
GGAAAGCGAGGAUAUACAUGAGGAUCACCCAUGUUAACAAACAAACAAACAAACAAAAGUAGAAGGCGCAAAAU,37,36.5,,
GGAACUCAUGUAGGAUAUGCAUGGCGAAGCUACGCAGAAGGACAUGAGGAUCACCCAUGUUCUAGCGUCUGAGUACAGAUGCAA,126,178,,
GGAAUACAUGAGGAUCACCCAUGUAAGGAUAUGCUGAAUAACACGGAAUAAUCGUGCAGCAGAAGGUACAAAGG,145,111,,
GGACAGGACAGAGGAUAUACGUGCUAGAGAUACUAGCAAAAUUUCCUCACAUGAGGAUCACCCAUGUAGAAGGCUGUCCUAUCG,7.39,123,,
GGACAUCCCACAGGAUAUGCUGGACUUUGUCCAGCAGAAGGGUGAAAACAUGAGGAUCACCCAUGUAGGAUGUCCAUAUUUAAU,,,112,643
GGACGUCACAUGAACAUGAGGAUCACCCAUGUAACUAGACAUGAGGAUAUGGAUCCUAAUUGGAUCCAGAAGGCAUGGACGUCC,,,199,32.1
GGACGUCACAUUAACAUGAGGAUCACCCAUGUGAAAACACAUGAGGAUAUGGAUCCUAAUUGGAUCCAGAAGGCAUGGACGUCC,,,,6.6
